Activity calls are given as the source filed them. No cut-off for these calls is given here.
How the values were obtained:
[1] = Drug uptake in human BCC1 cells at 200 nM incubated for 30 mins measured after 4 to 24 hrs by fluorescent microscopy; assay type: ADME, cell-based; conditions: bcc1, 0.5 h, 0.2 µM
[2] = system: Colon 26; test: Photosensitizing activity in mouse Colon 26 assessed as cell viability at 0.0625 uM after 24 hrs followed by illumination with 665 nm laser light and 48 hrs incubation in dark by MTT assay in presence of serum; assay type: functional, cell-based
Procedure, shortened: (§1)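 Colon26 cells, 3×10³/well in RPMI/10% FCS, were incubated 24 h in the dark with photosensitizer at 0.3 μM or 0.0625 μM. Medium was replaced with drug-free complete medium before illumination at 0–4 J/cm², 3.2 mW/cm², at each compound's peak wavelength (660, 665 or 674 nm). After 48 h in the dark, MTT was added for the last 4 h and absorbance read at 570 nm. Four replicate wells per condition, three independent experiments.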

[3] = system: Mus musculus; test: Drug uptake in BALB/c mouse xenografted with mouse Colon 26 cells at 1 umol/kg, iv after 48 hrs by fluorescence imaging; assay type: ADME, organism-based; conditions: in vivo
Procedure, shortened: (§2)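 BALB/c mice (3/group) with Colon26 tumours (1×10⁶ cells s.c., right axilla, grown to 4–5 mm) were shaved and given 1.0 μmol/kg PS i.v. Whole-body fluorescence imaged under ketamine/xylazine at 24, 48 and 72 h: 540/40 nm illumination, long-pass emission filter, spectral unmixing of autofluorescence. Read-out is mean intensity of a 20 mm tumour ROI (AU), mean ± SD of 3 mice.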

[4] = system: Colon 26; test: Drug uptake in mouse Colon 26 cells at 800 nM after 24 hrs by flow cytometry; assay type: ADME, cell-based; conditions: colon 26, 24 h, 0.8 µM
Procedure, shortened: (§3)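 Colon26 cells seeded at 0.33×10⁶ per well and grown overnight, then given 100–800 nM PS in triplicate at 37°C, with no-PS wells for autofluorescence. Harvested by trypsin, spun cold, and run on flow cytometry (Ex 633 nm, Em 730±45 nm, 10,000 events). Value is mean fluorescence of triplicates minus autofluorescence.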

[5] = Drug uptake in human BCC1 cells assessed as deposition in mitochondria at 200 nM after 30 mins by HPPH fluorescence spectrophotometry; assay type: ADME; conditions: bcc1, 0.5 h, 0.2 µM
Procedure, shortened: (§4)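 BCC1 cells in subconfluent culture, washed and incubated 30 min in serum-free DMEM with 200 nM PS. Washed free of PS and imaged at 640X under phase contrast and HPPH fluorescence (Ex 410/40, Em 675/750 nm). Cell PS also quantified by solubilising cells and reading fluorescence (Ex 415, Em 667 nm).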

[6] = Drug uptake in human BCC1 cells assessed as deposition in mitochondria at 200 nM after 30 mins by phase contrast microscopy; assay type: ADME; conditions: bcc1, 0.5 h, 0.2 µM; procedure, shortened: as §4
[7] = Photostability of the compound in 17% bovine calf serum assessed as rate of photobleaching at 6.5 uM after 20 to 22 mins in presence of light (75 mW/cm'2); assay type: ADME; conditions: cattle, read-out: Drug degradation
Procedure, shortened: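 Equimolar (6.5 μM) photosensitizer solutions in 17% bovine calf serum were irradiated at 75 mW/cm². Absorption spectra were recorded at successive time points, and the normalized long-wavelength absorbance was plotted against time to follow photobleaching.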

[8] = Drug uptake in BALB/c mouse tumor xenografted with mouse Colon 26 cells at 1 umol/kg, iv after 24 hrs by fluorescence imaging; assay type: ADME, organism-based, Neoplasm; conditions: in vivo; procedure, shortened: as §2
[9] = system: Mus musculus; test: Drug uptake in BALB/c mouse xenografted with mouse Colon 26 cells at 1 umol/kg, iv after 24 hrs by fluorescence imaging; assay type: ADME, organism-based; conditions: in vivo; procedure, shortened: as §2
[10] = system: Mus musculus; test: Drug uptake in BALB/c mouse xenografted with mouse Colon 26 cells at 1 umol/kg, iv after 72 hrs by fluorescence imaging; assay type: ADME, organism-based; conditions: in vivo; procedure, shortened: as §2
[11] = system: Zone of skin; test: Drug uptake in skin of BALB/c mouse xenografted with mouse Colon 26 cells measured after removal of tumor at 1 umol/kg, iv after 24 hrs by fluorescence imaging; assay type: ADME, organism-based; conditions: in vivo
Procedure, shortened: (§5)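 BALB/c mice carried subcutaneous Colon26 tumors (1×10⁶ cells, right posterior axilla) grown to 4–5 mm and were given 1 μmol/kg i.v. At 24 h the tumor was surgically removed and imaged, and the skin flap was imaged separately. Excitation was 540/40 nm with long-pass emission, followed by spectral unmixing of autofluorescence.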

[12] = system: BCC1; test: Increase in STAT3 cross linking level in human BCC1 cells assessed as dimerization of STAT3 after 9 mins by Western blotting in presence of 665 nm light
[13] = system: BCC1; test: Induction of apoptosis in human BCC1 cells assessed as survival after 24 hrs by trypan blue assay; assay type: functional, cell-based
Procedure, shortened: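 BCC1 cells were loaded for 2 h in serum-free DMEM with 2-fold serial dilutions of photosensitizer. After washing, they were illuminated in serum-free medium at 37° with 665 nm dye-laser light for 9 min (3 J/cm²). Cells were then cultured 24 h in DMEM/10% FCS and trypsinized. Trypan blue-excluding cells were counted by hemocytometer and expressed relative to untreated controls.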

[14] = system: Colon 26; test: Antitumor activity against mouse Colon 26 cells xenografted in parenterally dosed BALB/c mouse assessed as tumor cure at 1 umol/kg after 24 hrs followed by illumination with 128 J/cm'2, 14 mW/cm'2 laser light measured after 60 days; assay type: functional
Procedure, shortened: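 Subcutaneous Colon26 tumours in BALB/c mice (10/group), dosed at 4–5 mm diameter with 1 μmol/kg PS. At 24 h, unanaesthetised restrained mice received laser light to the tumour (665, 660 or 674 nm by compound; 128 J/cm², 14 mW/cm²). Tumours measured daily (V = L·W²/2). Cure means no palpable tumour by day 60–90. Euthanasia at 400 mm³.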

[15] = Drug uptake in tumor of BALB/c mouse xenografted with mouse Colon 26 cells at 1 umol/kg, iv after 24 hrs by fluorescence imaging; assay type: ADME, organism-based, Neoplasm; conditions: in vivo; procedure, shortened: as §5
[16] = system: Colon 26; test: Drug uptake in mouse Colon 26 cells at 400 nM after 24 hrs by flow cytometry; assay type: ADME, cell-based; conditions: colon 26, 24 h, 0.4 µM; procedure, shortened: as §3
[17] = target: MAP kinase p38 (Homo sapiens) (UniProt O15264+Q15759+Q16539+P53778); test: Activation of p38 MAPK in human BCC1 cells assessed as dimerization of STAT3 after 9 mins by Western blotting in presence of 665 nm laser light; assay type: cell-based
Procedure, shortened: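 Subconfluent BCC1 cells, 2 h in serum-free DMEM with 2-fold serially diluted PS, then 665 nm dye-laser light for 9 min at 37°C (3 J/cm²) in serum-free medium. Cells extracted immediately and lysed in RIPA. 20 μg protein run on 6–10% SDS gels and immunoblotted for STAT3, p38/P-p38 and EGFR with ECL detection. Crosslinking given as % monomeric STAT3 converted to dimer form I.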

[18] = system: BCC1; test: Reduction in EGFR levels in human BCC1 cells after 9 mins by Western blotting in presence of 665 nm laser light; assay type: functional, cell-based
Procedure, shortened: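 BCC1 cells were incubated 2 h in serum-free DMEM with 2-fold serially diluted photosensitizer, washed, and illuminated with 665 nm light for 9 min (3 J/cm²). They were extracted immediately in RIPA buffer. Extracts (20 μg protein) were run on 6–10% SDS gels and immunoblotted for STAT3, EGFR, p38 and P-p38 with ECL detection. STAT3 crosslinking was scored as percent conversion of monomer into dimer form I.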

[19] = system: BCC1 cells (Homo sapiens); test: Ratio of drug uptake in human BCC1 cells in serum free medium to drug uptake in human BCC1 cells in medium containing 10% fetal calf serum by fluorescent microscopy
[20] = Drug uptake in human BCC1 cells assessed as subcellular localization at 3.2 uM after 4 hrs by HPPH fluorescence spectrophotometry; assay type: ADME, cell-based; conditions: bcc1, 4 h
Procedure, shortened: (§6)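 BCC1 cells incubated 30 min in serum-free DMEM with 3.2 μM or 0.2 μM PS, washed, and imaged at 640X under phase contrast or HPPH fluorescence. Cultures then kept a further 4 h in PS- and serum-free DMEM and imaged again under the same conditions to follow subcellular redistribution.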

[21] = Drug uptake in human BCC1 cells assessed as deposition in mitochondria at 3.2 uM after 30 mins by phase contrast microscopy; assay type: ADME; conditions: bcc1, 0.5 h; procedure, shortened: as §6
[22] = Drug uptake in human BCC1 cells assessed as deposition in mitochondria at 3.2 uM after 30 mins by HPPH fluorescence spectrophotometry; assay type: ADME; conditions: bcc1, 0.5 h; procedure, shortened: as §6
[23] = Drug uptake in human BCC1 cells assessed as subcellular localization at 3.2 uM after 4 hrs by phase contrast microscopy; assay type: ADME, cell-based; conditions: bcc1, 4 h; procedure, shortened: as §6
[24] = Drug uptake in human BCC1 cells at 200 nM after 30 mins by fluorescent microscopy; conditions: bcc1, 30 min, 0.2 µM
[25] = system: Heart; test: Drug uptake in BALB/c mouse heart xenografted with mouse Colon 26 cells at 150 uCi administered parenterally after 2 hrs by PET analysis; assay type: ADME, tissue-based; conditions: in vivo, other
[26] = system: Muscle tissue; test: Drug uptake in BALB/c mouse muscle xenografted with mouse Colon 26 cells at 150 uCi administered parenterally after 2 hrs by PET analysis; assay type: ADME, tissue-based; conditions: in vivo
[27] = Drug uptake in BALB/c mouse tumor xenografted with mouse Colon 26 cells at 150 uCi administered parenterally after 2 hrs by PET analysis; assay type: ADME, Neoplasm; conditions: in vivo, other
[28] = Drug uptake in human BCC1 cells assessed as deposition in mitochondria at 0.2 uM after 30 mins by HPPH fluorescence spectrophotometry; assay type: ADME; conditions: bcc1, 0.5 h; procedure, shortened: as §4
[29] = system: Liver; test: Drug uptake in parenterally dosed BALB/c mouse liver xenografted with mouse Colon 26 cells after 72 hrs by PET analysis; assay type: ADME, organism-based; conditions: in vivo
Procedure, shortened: (§7)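 Tumor-bearing BALB/c mice (Colon26, subcutaneous) received ¹²⁴I-labeled photosensitizer via the tail vein at 15–50 μCi. Three mice per time point were sacrificed at 24, 48 and 72 h. Organs were removed, weighed and counted in a γ-well counter. Uptake was expressed as %ID/g tissue.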

[30] = Drug uptake in human BCC1 cells assessed as deposition in mitochondria at 0.2 uM after for 30 mins by phase contrast microscopy; assay type: ADME; conditions: bcc1, 0.5 h; procedure, shortened: as §4
[31] = Drug uptake in human BCC1 cells assessed as subcellular localization at 0.2 uM after 4 hrs by phase contrast microscopy; assay type: ADME, cell-based; conditions: bcc1, 4 h; procedure, shortened: as §6
[32] = Drug uptake in human BCC1 cells assessed as subcellular localization at 0.2 uM after 4 hrs by HPPH fluorescence spectrophotometry; assay type: ADME, cell-based; conditions: bcc1, 4 h; procedure, shortened: as §6
[33] = system: Colon 26; test: Photosensitizing activity in mouse Colon 26 assessed as cell viability at 0.3 uM after 24 hrs followed by illumination with 665 nm laser light and 48 hrs incubation in dark by MTT assay; assay type: functional, cell-based; procedure, shortened: as §1
[34] = system: Intestine; test: Drug uptake in parenterally dosed BALB/c mouse intestine xenografted with mouse Colon 26 cells after 72 hrs by PET analysis; assay type: ADME, organism-based; conditions: in vivo, other; procedure, shortened: as §7
[35] = system: Spleen; test: Drug uptake in parenterally dosed BALB/c mouse spleen xenografted with mouse Colon 26 cells after 72 hrs by PET analysis; assay type: ADME, organism-based; conditions: in vivo; procedure, shortened: as §7

CC[C@H]1c2cc3[nH]c4c(c5nc(cc6[nH]c(cc(n2)[C@@H]1C)c(C(C)OCc1cccc(I)c1)c6C)C(C)=C5CCC(=O)O)CC(=O)c4c3C (stereo partly specified)
Drug uptake [1]: Active | Activity [2]: Active | Drug uptake [3]: Active | Drug uptake [4]: Active | Drug uptake [5]: Active | Drug uptake [6]: Active | degraded at 6.5 µM [7]: 50% | Drug uptake [8]: Active | Drug uptake [9]: Active | Drug uptake [10]: Active | Drug uptake [11]: Not Active | Activity [12]: Active | Activity [13]: Dose-dependent effect | Activity [14]: 60% | Drug uptake [15]: Active | Drug uptake [16]: Active | Activity [17]: Active | Activity [18]: Active | Ratio [19]: 4

CCC1=C(C)c2cc3[nH]c(cc4nc(c5c6[nH]c(cc1n2)c(C)c6C(=O)C5)C(CCC(=O)OC)[C@@H]4C)c(C)c3C(C)OCc1cccc(I)c1 (stereo partly specified)
Drug uptake [20]: Active | Drug uptake [5]: Active | Drug uptake [21]: Active | Drug uptake [22]: Active | Drug uptake [6]: Active | Drug uptake [23]: Active | Activity [12]: Active | Activity [13]: Dose-dependent effect | Activity [14]: 20% | Drug uptake [24]: Active | Activity [17]: Active | Activity [18]: Active | Ratio [19]: 5

OC[C@H]1O[C@@H](O)[C@H]([18F])[C@@H](O)[C@@H]1O [FLUDEOXYGLUCOSE-F18]
Drug uptake [25]: Active | Drug uptake [26]: Active | Drug uptake [27]: Active

CCC1=C(C)c2cc3[nH]c(cc4nc(c5c6[nH]c(cc1n2)c(C)c6C(=O)C5)C(CCC(=O)O)[C@@H]4C)c(C)c3C(C)OCc1cccc(I)c1 (stereo partly specified)
Drug uptake [1]: Active | Activity [2]: Active | Drug uptake [3]: Active | Drug uptake [4]: Active | Drug uptake [5]: Active | Drug uptake [28]: Active | Drug uptake [29]: Active | Drug uptake [6]: Active | degraded at 6.5 µM [7]: 50% | Drug uptake [8]: Active | Drug uptake [9]: Active | Drug uptake [10]: Active | Drug uptake [11]: Not Active | Drug uptake [30]: Active | Activity [12]: Active | Activity [13]: Dose-dependent effect | Drug uptake [15]: Active | Drug uptake [31]: Active | Drug uptake [16]: Active | Drug uptake [32]: Active | Activity [17]: Active | Activity [33]: Active | Drug uptake [34]: Active | Drug uptake [35]: Active | Activity [18]: Active | Ratio [19]: 4
